# Screens as filed in PubChem BioAssay.
# PMI activator – activators of human PMI, primary screen, biochemical, fluorescence intensity, near-Km mannose 6-phosphate; purified human PMI, coupled resazurin fluorescence, 20 min; stronger effect = higher value; 1 = vehicle control, 0 substrate-free wells; activation factor at 20 µM; 190,000 compounds, 0.005% hits; Mannose-6-phosphate isomerase (Homo sapiens), P34949;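 active = activation factor of 2 or more at 20 µM, relative to plate controls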
# Target sequence (P34949 whole entry, looked up): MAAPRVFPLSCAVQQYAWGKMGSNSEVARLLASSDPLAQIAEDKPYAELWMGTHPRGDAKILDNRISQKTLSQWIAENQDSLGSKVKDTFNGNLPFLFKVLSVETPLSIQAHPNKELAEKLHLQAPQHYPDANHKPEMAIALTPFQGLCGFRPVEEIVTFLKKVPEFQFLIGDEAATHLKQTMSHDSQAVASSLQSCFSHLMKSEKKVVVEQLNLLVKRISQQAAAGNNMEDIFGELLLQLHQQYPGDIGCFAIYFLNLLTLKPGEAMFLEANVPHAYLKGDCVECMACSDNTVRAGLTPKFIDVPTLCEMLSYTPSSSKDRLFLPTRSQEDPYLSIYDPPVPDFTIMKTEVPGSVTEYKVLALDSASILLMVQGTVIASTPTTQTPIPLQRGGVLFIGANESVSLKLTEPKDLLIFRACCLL
# Rad51 HR inh – human RAD51 strand exchange inhibitors, primary screen, biochemical, fluorescence. DNA repair protein RAD51 homolog 1 (Homo sapiens), Q06609. hRad51 DNA strand exchange, fluorescence dequenching. inhibition, % at 10 µM. 200,000 compounds, 0.085% hits;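 active = inhibition above 40% at the single screening dose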;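 also: 0% = DMSO control wells and 100% = blanks with heterologous ssDNA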
#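 System: hRad51 filaments on single-stranded DNA; reagent: Fluorescein- and BHQ1-tagged 47-mer duplex; compound dosing: one concentration, 10 µM final; timing: filaments 15 min 37 °C, then compound 30 min; measured by: fluorescein emission 520 nm, excitation 485 nm; benchmarks: per-plate controls and blanks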
# TNAP act hi DEA – TNAP activators at high phosphate acceptor level, primary screen, biochemical, luminescence, uHTS | Alkaline phosphatase, tissue-nonspecific isozyme (Homo sapiens), P05186 | purified TNAP, CDP-star luminescence, 1 M DEA, 30 min; stronger effect = higher value; 0 = EDTA background, 1 = DMSO-only activity | activation factor at 20 µM | 200,000 tested, under 10 active;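 active = activation factor at least 2 at 20 µM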
#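 Test system – human TNAP · Doses – 20 µM single point · Incubation – 30 min, room temperature · Signal – luminescent substrate turnover signal · Read-out basis – activation factor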
# TNAP inh hiacc – human TNAP enzyme inhibitors, primary screen, biochemical, luminescent, high phosphate acceptor level, uHTS | AID 1135, 2008 | inhibition, % at 20 µM | Alkaline phosphatase, tissue-nonspecific isozyme (Homo sapiens), P05186 | 200,000 compounds, 0.03% hits | purified TNAP, CDP-star luminescence, 1 M DEA;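 active = over 50% inhibition of tissue-nonspecific alkaline phosphatase at 20 µM in the single-dose screen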;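 also: plate controls were DMSO wells for no effect and EDTA-quenched wells as full inhibition for full effect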
# PMI act hi M6P – human PMI activators, high substrate, primary screen, biochemical, fluorescence intensity, near-saturating mannose 6-phosphate | coupled PMI enzyme assay, resazurin fluorescence, 20 min; stronger effect = higher value; 1 = untreated enzyme, 0 = substrate-free blank | activation factor at 20 µM | 190,000 compounds, 0.34% hits;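 active = activation factor of 2 or more at 20 µM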
#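 Material: human phosphomannose isomerase with PGI, G6PDH, diaphorase coupling enzymes / Reagent: Man-6-P substrate 1.0 mM / Dosing: single compound dose of 20 µM, 1% DMSO final / Incubation: enzyme reaction with compound 20 min at room temperature / Signal: resorufin fluorescence (Ex 544/Em 590 nm) from resazurin via diaphorase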
# TNAP inh noacc – human TNAP enzyme inhibitors, primary screen, biochemical, luminescent, no phosphate acceptor, uHTS. inhibition, % at 20 µM. AID 1012, 2008. Alkaline phosphatase, tissue-nonspecific isozyme (Homo sapiens), P05186. 200,000 compounds, 0.26% hits. purified TNAP, CDP-star luminescence, 30 min;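 active = tissue-nonspecific alkaline phosphatase inhibition above about 50% at 20 µM in the single-dose screen, limit read from the data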;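 also: 0% = DMSO negative control and 100% = EDTA positive control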
# An asterisk follows results filed as active; x = no result shown. Compounds with a hit are over-represented: about 0.6% of the library has one in this group of screens.
SMILES,PMI activator,Rad51 HR inh,TNAP act hi DEA,TNAP inh hiacc,PMI act hi M6P,TNAP inh noacc
COCC(=O)n1nc(-c2ccccc2)nc1NCc1cccs1,1,6.4,0.9,14.8,1,54.3*
CCn1c(CNC(=O)Cc2ccc(OC)cc2)nnc1SCC(=O)c1ccccc1,1.7,-14.3,1.1,-5.4,2.5*,2.5
CCCCn1c(SCC(=O)c2ccccc2)nc2ccsc2c1=O,1,9.1,1.1,-7.5,1,-5.1
COC(=O)CC1Sc2ccccc2NC1=O (stereo not drawn),0.9,-4.2,1,-3.9,1,-7.9
COc1ccc(C(=O)Nc2nc(C)cc(C)n2)cc1,x,-1.8,1,3.6,x,-4.6
COc1ccccc1C1NC=C([N+](=O)[O-])C=C1[N+](=O)[O-] (stereo not drawn),1,-1.1,0.9,5.6,1,57.4*
CCC1(c2ccccc2)NC(=S)N(c2ccc(C)c(C)c2)N1 (stereo not drawn),1.3,12.6,1,-4.9,1.7,-2.7
C=CCSc1n[nH]c(-c2ccccc2)n1,0.9,x,1,-1.7,0.9,76.3*
CCc1nnc2c3cnn(-c4ccccc4)c3ncn12,1,-13.7,1,4.0,1.1,52.6*
CCOC(=O)Cc1cc(=O)n(-c2nc3ccccc3s2)[nH]1,1.7,1.6,1,2.0,2.4*,-9.4
CC(C)=CCc1c(O)ccc2c1OC(c1ccc(O)c(O)c1)CC2=O (stereo not drawn),0.6,1.6,1,-1.5,0.8,53.7*
O=C(CN1CCN(CC(=O)Nc2ccccc2Cl)CC1)Nc1ccc2c(c1)OCCO2,1.4,-9.4,1.1,-5.2,2*,-7.0
Cc1cc(C(=O)Nc2nc(-c3ccccn3)cs2)ccc1[N+](=O)[O-],1.8,8.4,1,-4.2,2.4*,-12.1
CC[n+]1c(/C=C/c2c[nH]c3ccccc23)ccc2cc(C)ccc21,0.4,x,0.4,60.7*,0.6,59.5*
COc1cc(C(c2c(C)[nH][nH]c2=O)c2c(C)[nH][nH]c2=O)cc(OC)c1OC,0.8,-4.2,1,-1.3,0.6,-7.3
CCCS(=O)(=O)N1CCCC(C(=O)N2CCN(C(=O)OCC)CC2)C1 (stereo not drawn),1.1,69.3*,1,-1.4,1.1,-10.6
CCC(=O)NNC(=O)c1cc(COc2cc(Cl)cc(Cl)c2)on1,x,3.7,x,x,x,x
Cc1ccc(N/N=C2\CCS(=O)(=O)c3sccc32)cc1,1.8,4.8,1,-4.3,2.8*,-16.2
Fc1cccc(NC(=S)NNc2c3ccccc3nc3ccccc23)c1,1.4,4.7,0.7,32.8,2.1*,34.2
COC(=O)c1cc(C(=O)OC)[nH]n1,1.2,x,0.9,9.4,1.1,23.3
COc1ccc(C(=O)C2CCCN(C(=O)c3n[nH]c4c3CCCC4)C2)cc1OC (stereo not drawn),1,5.9,1,-3.4,1.2,59.9*
NNC(=O)c1ccc2c(c1)S(=O)(=O)NNC2=O,1.9,17.9,1,-1.9,2.9*,3.9
CCC(CC)C(=O)Nc1ccc(C(=O)c2ccccc2)cc1,0.9,12.6,1,-3.7,0.8,-2.6
CC1(C)Cc2nc3sc(C(=O)O)c(N)c3cc2CS1,1.7,-13.2,1,-0.7,2.4*,-11.9
COc1ccc(-c2[nH]ncc2CN2CCCO2)c(F)c1,1,x,1.1,-8.4,1,64.4*
SMILES,PMI activator,Rad51 HR inh,TNAP act hi DEA,TNAP inh hiacc,PMI act hi M6P,TNAP inh noacc
CC1CCN(CCC(=O)Nc2ccc3c(c2)OCCO3)CC1,1.1,-5.9,1,-4.4,1,-13.6
COCC1CCN(Cc2nc(Cc3ccccc3Cl)no2)CC1,1,-8.5,1.1,-8.6,1.1,-14.4
COc1ccccc1-c1nc(SCC(=O)O)n[nH]1,0.9,-2.0,1,-1.9,1,30.9
COC1=C(c2ccccc2)C(=O)c2ccccc2C1=O,2*,18.6,0.9,9.2,1.6,1.0
O=C1CCc2cc(S(=O)(=O)NC(C(=O)N3CCN(c4ccccn4)CC3)c3ccccc3)ccc2N1 (stereo not drawn),1.1,41.4*,1,-1.0,1,-4.5
Cc1ccc(N2C(=O)[C@@H]3[C@H](C2=O)C2CCCN2[C@@H]3C(=O)c2ccccc2)cc1 (stereo partly drawn),1.5,-20.9,1.1,-5.9,2*,-12.3
CCOC(=O)C(=O)NNc1ccc(C)cc1,1.4,1.0,1,-0.5,2*,-8.7
COc1ccc(N2CCN(C(=O)c3cn(C4CCCC4)c(=O)c4c3c3ccccc3n4C)CC2)cc1,0.9,x,1.1,-6.0,1,-13.8
Cc1ccc(NC2CC(=O)N(c3ccc(C)cc3)C2=O)cc1 (stereo not drawn),1.1,15.6,1.1,-5.5,1,0.2
O=C(Cn1nc(Cc2cccnc2)c2ccccc2c1=O)N1CCN(c2ccccn2)CC1,1,-0.6,1,-2.2,1,-8.9
O=C(Nc1ccc2c(c1)OCCO2)c1cccc(S(=O)(=O)N2CCCCC2)c1,0.7,121.7*,1,-2.8,0.8,-7.8
CN(C)c1cc(=O)n2c(n1)SCCC2,1,-0.3,1,-3.0,1.1,-8.7
Cc1c(-c2ccccc2)n[nH]c1C(=O)NN,1,6.4,1,-0.1,1.1,82.3*
O=C1CCCC/C1=N\Nc1ccc(C2CCCCC2)cc1,x,9.1,x,x,x,x
COc1ccc(Cc2nnc3c4cnn(C)c4ncn23)cc1,1,0.9,1,-2.9,1,35.1
CC1CN(C(=O)Nc2ccccc2)c2ccccc2-[n+]2ccsc21 (stereo not drawn),1,x,1,0.9,1,71.7*
Cn1c(=O)n(C)c2cc(S(=O)(=O)N3CCOCC3)ccc21,0.9,1.9,1,-1.1,1,-9.0
CCSc1nc(-c2ccc(OC)cc2)ccc1C#N,0.8,4.8,1,0.1,0.9,-5.5
CCC1=NN(C(=O)COc2ccccc2)C(O)(c2ccncc2)C1 (stereo not drawn),1,10.3,1.1,-5.3,1,-10.7
Cc1cc(C)c2c(N)c(C(=O)N3CCN(c4ncccn4)CC3)sc2n1,1.5,3.6,1.1,-8.5,2*,-17.3
CN1CCN(C2=C(Cl)C(=O)N(Cc3ccccc3)C2=O)CC1,1.1,52.4*,1,-3.7,0.9,-3.1
